Data on 37 variants can be found in the RNAGym collection of RNA variant scans (doi:10.1126/science.aae0568).

Fewer inactive variants are shown than the library holds.

First the molecules themselves.
B1: tRNA (parent)
chain: GUUCCGUUGGCGUAAUGGUAACGCGUCUCCCUCCUAAGGAGAAGACUGCGGGUUCGAGUCCCGUACGGAACG

Variants of B1 are the subject of this data set. The data set is described as follows: yeast fitness relative to wild type (ratio to wild type); higher = fitter; tRNA-Arg(CCU), competitive growth, 37 C, YPD. Put shortly: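 Variants of the tRNA-Arg(CCU) gene were chemically synthesised with a 3% per-site mutation rate across 69 sites and placed at the native genomic locus in Saccharomyces cerevisiae. Six parallel replicates of the pooled strains were competed in YPD at 37°C for 24 hours, and gene amplicons from the start and end populations were read by 100-nucleotide paired-end sequencing. Darwinian fitness relative to wild type was derived from changes in genotype frequencies. Genotypes required ≥ 100 starting reads, and estimates < 0.5 were set to 0.5.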
Consider GUUCCGUUGGCGUAAUGGUAGCGCCUCUACCUCCUAAGGAGAAGACUGCGGGUUGGAGUCCCGUACGCAACG [A21G G25C C29A C55G G68C], for which the yeast fitness was not above 0.5.
The value for GUUCCGUUGGCGUAAUGGUAGCACGUGUCCCUCCUAUGGAGAAAACUGUGGGUUCGAGUCCCGUACCGUACG [A21G G23A C27G A37U G44A C49U G67C A69U] was not above 0.5; that for GUUCCGUUGGCGUAAUGGUAGCACGUCUCCCUCCUAAGGAGAAGACUGCGGGUUCGACUCCCGUACGGAACG [A21G G23A G58C] was 0.537.
The value for GUUCCGUUGGCGUAAUGGUAGCGCGUCUCCCUCCUAAGGAGAAGACUGCGGGUUCGAGUCCCGUAUGGUACG [A21G C66U A69U] was 0.771.
As to GUUCCGUUGGCGUAAUGGUAGCGCGUCUCCCUACUAAGGCGAAGACUGCGGGUUCGAGUCCCGUACGGAACG [A21G C33A A40C], the yeast fitness was 0.527.
With GUUCCGUUGGCGUAAUGGUAGCGCGUCUCCCUACUAAGGACAAGACUGCGGGUUCGAGUCCCGUACGGAACG [A21G C33A G41C] the figure was not above 0.5; with GUUCCGUUGGCGUAAUGGUAGCGCGUCUCCCUACUAAGGAGAAGACUGUGGGUUGGAGUCCCGUACGGAACG [A21G C33A C49U C55G], not above 0.5.
In the case of GUUCCGUUGGCGUAAUGGUAGCGCGUCUCCCUCCUAAGGAGAAGACUGCGGGUUCGAGUCCCGUAAGGAACG [A21G C66A], the yeast fitness turned out to be 0.701.
The value for GUUCCGUUGGCGUAAUGGUAGCGCGUCUCCCUCCUAAGGAGAAGAUUGCGGGUUCGAGUCCUGUACGGAACG [A21G C46U C62U] was 1.1.
As to GUUCCGUUGGCGUAAUGGUAGCGCGUCUCCCUCGUAAGGAGAAGACUGCGGGUUCGAGUCUCGUACGGACCG [A21G C34G C61U A70C], the yeast fitness is 0.555.
For GUUCCGUUGGCGUAAUGGUAGCACGUCUCCCUCCUAAGGAGAAGACUGCGGGUUCGUGUCCCGUACGGAUCG [A21G G23A A57U A70U], the yeast fitness is not above 0.5.
With GUUCCGUUGGCGUAAUGGUAGCGCGUCUCCCUCCUAAGGAGAAGAUUGCGGGUUGGAGUCCCGUACGGAACG [A21G C46U C55G] the figure was 0.603; with GUUCCGUUGGCGUAAUGGUAGCGCGUCUCCCUCCUAAGGAGAAGACUGCGGGUUGGAGUCCCGUAUGGCACG [A21G C55G C66U A69C], not above 0.5.
The value for GUUCCGUUGGCGUAAUGGUAGCGCGUCUCCCUCCUAAGGAGAAGACUGUGGGUUCGAGUCCCGUACGGAGCG [A21G C49U A70G] was 0.817; that for GUUCCGUUGGCGUAAUGGUAGCGCGUCUCCCUCUUAAGGAGAAGACUACGGGUUCGAGUCCCGUACAGAACG [A21G C34U G48A G67A] was not above 0.5; that for GUUCCGUUGGCGUAAUGGUAGCACGUCUCCUUCCUAAGGAGAAGCCUGCGGGUUCGAGUACCGUAUGGAACG [A21G G23A C31U A45C C60A C66U] was not above 0.5.
The value for GUUCCGUUGGCGUAAUGGUAGCGCGUCUCCCUCUUAAGGAGAAGACUGCGGGUUGGAGUCCCGUACGGAACG [A21G C34U C55G] was not above 0.5; that for GUUCCGUUGGCGUAAUGGUAGCGCGUCUCCCUCCUAAGGAGAAGAUUGCGGGUUCAAGUCGCGUACGGAACG [A21G C46U G56A C61G] was not above 0.5; that for GUUCCGUUGGCGUAAUGGUAGCGCGUCUCCCUCCUAAGGAGAAGAAUGCGGGUUCGAGUCCCGUACGGACCG [A21G C46A A70C] was 1.07.
Take GUUCCGUUGGCGUAAUGGUAGCGCGUCUCCCUUCUAAGGAGAAGACUGCGGGUUCGAGUCCCGUACGGAACG [A21G C33U]: the yeast fitness came out at 0.73.
With GUUCCGUUGGCGUAAUGGUAGCGCGUCUCCCUUCUAAGGAGAAGACUGCGCGUUCGAGUCCCGUACGGAACG [A21G C33U G51C] the figure was not above 0.5.
With GUUCCGUUGGCGUAAUGGUAGCGCGUCUCCCUCGUAAGGAGAAGACUGCGGGUUCGAGUCUCGUACGGAACG [A21G C34G C61U] the figure was 0.722.
The value for GUUCCGUUGGCGUAAUGGUAGCGCGUCUCCCUCGUAAGGAGAAGACUGCGGGUUCGAGUCCCGUAUGGAACG [A21G C34G C66U] was not above 0.5.
For the variant GUUCCGUUGGCGUAAUGGUAGCGCGUCUCCCUCAUAAGGAGAAGACUGCGGGUUAGAGUCCCGUACGGCACG [A21G C34A C55A A69C], the yeast fitness was 0.565.
The value for GUUCCGUUGGCGUAAUGGUAGCGCCUCUCCCUCCUAAGGAGAAGACUGCGGGUUCGAGUCCCGUACGGCACG [A21G G25C A69C] was 0.744; that for GUUCCGUUGGCGUAAUGGUAGCGCCUCUCCCUCCUAAGGAGAAGACUGCGGGUUCGAGUCCCGUACGGAACG [A21G G25C] was 1.04; that for GUUCCGUUGGCGUAAUGGUAGCCCGUCACCCUCCUAAGGAGAAGACUGCGGGUUCGAGUCCCGUACGGAACG [A21G G23C U28A] was not above 0.5.
With GUUCCGUUGGCGUAAUGGUAGCGCGUCUCCCUCCUAAGGAGAAGACUGCGGGUUCGAGUGCCGUACGGAACG [A21G C60G] the figure was 0.667; with GUUCCGUUGGCGUAAUGGUAGCGCGUCUCCCUCCUAAAGAGAAGACUGCGGGUUCGAGUCCCGUACGGAACG [A21G G38A], 0.881.
The value for GUUCCGUUGGCGUAAUGGUAGCGCGUCUCCCUCCUAAGAAGAAGACUGCGGGUUCGAGUCCCAUACGGAGCG [A21G G39A G63A A70G] was 0.619.
As for GUUCCGUUGGCGUAAUGGUAGCGCGUCUCCCUUCUAAGGAGAAGACUGCGGGUUCGAGACCCGUACGGAACG [A21G C33U U59A], the yeast fitness is not above 0.5.
With GUUCCGUUGGCGUAAUGGUAGCGCGUCUCCCUGCUAAGGAGAAGACUGCGGGUUCGAGUCCCGUACAGAACG [A21G C33G G67A] the figure was not above 0.5.
As to GUUCCGUUGGCGUAAUGGUAGCGCGUCUCCCUCCUAAGGAGAAGAUUGCGGGUUCGAGUACCGUACGGAACG [A21G C46U C60A], the yeast fitness is not above 0.5.
The value for GUUCCGUUGGCGUAAUGGUAGCGCGUCUCCCUCGUAAGGAGAAGACUGCGGGUUCGAGUCCCGUACGGAACG [A21G C34G] was 0.598; that for GUUCCGUUGGCGUAAUGGUAGCGCGUCUCCCUCUUAAGGAGAAGACUGCGGGUUCGAGUCCCGUACGGAACG [A21G C34U] was 0.701.
In the case of GUUCCGUUGGCGUAAUGGUAGCACGUCUCCCUCCUAAGGAGAAGACUGCGGGUUCGUGUCGCGUACGGAACG [A21G G23A A57U C61G], the yeast fitness is 0.623.
With GUUCCGUUGGCGUAAUGGUAGCGCGUCUCCCUCCUAAGGAGAAGACUGUGGGUUCGAGUCCCCUACGGAACG [A21G C49U G63C] the figure was not above 0.5.
